Experimental data from different studies.
Protocols differ between the studies behind these lines.
Cell line: THP-1

| SMILES | assay | conditions | IC50 |
| --- | --- | --- | --- |
| Cc1cnc(-c2ccc(-c3ccc(NC(=O)Nc4c(F)cc(F)cc4F)cc3F)c3c2C(=O)NC3)[nH]1 | cell growth or viability |  | 3.88 nM |
| O=[N+]([O-])c1c[nH]nc1-c1nc(-c2ccc(Oc3ccc(I)cc3)cc2)no1 | cell growth or viability, LDH | 24 h | > 50 µg/mL |
| CC[C@@H](C)[C@H](N)C(=O)N1Cc2ccccc2C1 | cell growth or viability, ATP luminescence | 48 h | 2500 nM |
| O=C(O)c1ccc(CN2CCC(CN[C@@H]3C[C@H]3c3ccccc3)CC2)cc1 | cell growth or viability, MTS | 6 days | > 50000 nM |
| CCn1c(-c2nnc(NC(=O)c3cc4c([nH]c5ccccc54)c(-c4ccc(C)cc4)n3)s2)cc2ccccc21 | cell growth or viability, MTT | 72 h | 38900 nM |
| NC[C@H](O)c1ccc(O)c(O)c1 | TNF-α release, inhibitor | 17 h, LPS-stimulated | 100 nM |
| COc1cccc2c1C(=O)c1c(O)c3c(c(O)c1C2=O)C[C@@](O)(C(=O)CO)C[C@@H]3O[C@H]1C[C@H](N)[C@H](O)[C@H](C)O1 | cell growth or viability, MTT | 48 h | 2.7 µg/mL |
| Nc1nc(Nc2ccc3c(c2)CC[C@@H](N2CCCC2)CC3)nn1-c1cc2c(nn1)-c1ccccc1CCC2 | cell growth or viability, trypan blue | 72 h | 2540 nM |
| O=C(Nc1nnc(-c2cc3ccccc3[nH]2)s1)c1cc2c([nH]c3ccccc32)c(-c2ccc(Cl)cc2)n1 | cell growth or viability, MTT | 72 h | 4380 nM |
| CC(CCc1ccc(O)cc1)NCCc1ccc(O)c(O)c1 (centres unmarked) | TNF-α release, inhibitor | 17 h, LPS-stimulated | 510 nM |
| CC(C)[C@H](N)C(=O)N1CCC[C@H]1B(O)O | cell growth or viability, ATP luminescence | 48 h | 206 nM |
| O=C(Nc1nnc(-c2cc3ccccc3[nH]2)s1)c1cc2c([nH]c3ccccc32)c(-c2ccccc2)n1 | cell growth or viability, MTT | 72 h | 3570 nM |
| CC(C)NC[C@@H](O)c1ccc(O)c(O)c1 | TNF-α release, inhibitor | 17 h, LPS-stimulated | 71 nM |
| COc1cc(-c2nc(C(=O)Nc3nnc(-c4cc5ccccc5n4C)s3)cc3c2[nH]c2ccccc23)cc(OC)c1OC | cell growth or viability, MTT | 72 h | 8780 nM |
| CC(C)(C)c1ccc(S(=O)(=O)/C=C/C#N)cc1 | TNF-α release, inhibitor | 17 h, LPS-stimulated | 740 nM |
| O=C(Nc1nnc(-c2cc3ccccc3[nH]2)s1)c1cc2c([nH]c3ccccc32)c(-c2ccc(F)cc2)n1 | cell growth or viability, MTT | 72 h | 6110 nM |
| NCCc1c[nH]cn1 | TNF-α release, inhibitor, ELISA | 17 h, LPS-stimulated | 710 nM |
| COc1ccc(-c2nc(C(=O)Nc3nnc(-c4cc5ccccc5[nH]4)s3)cc3c2[nH]c2ccccc23)cc1 | cell growth or viability, MTT | 72 h | 3180 nM |
| C=C1C(=O)O[C@H]2[C@H]1CC/C(C)=C/CC[C@@]1(C)O[C@@H]21 | TNF-α release, inhibitor | 17 h, LPS-stimulated | 1300 nM |
| Nc1ncc(-c2cnn(C3CCNCC3)c2)cc1-c1nnc(CC2CC2)o1 | cell growth or viability, trypan blue | 72 h | 163 nM |
